In brackets after ≈: the same amount, converted by molar mass. Activity calls are given as the source filed them. No cut-off for these calls is given here.
Assays:
LNCaP [1] = test: Antiproliferative activity against human LNCAP expressing AR assessed as reduction in cell viability incubated for 6 days by CCK-8 assay; type: functional, cell-based; settings: 144 h
Procedure, shortened: (§1)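 Cell proliferation assay run on LNCaP/AR, VCaP, 22Rv1, PC-3 and L-02 cells, with PC-3 and L-02 serving as AR-independent toxicity controls. IC50 fitted in GraphPad Prism 5 as the mean of at least two experiments, each in duplicate. Deviations under 35%.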

VCaP [2] = test: Antiproliferative activity against human VCaP expressing AR assessed as reduction in cell viability incubated for 6 days by CCK-8 assay; type: functional, cell-based; settings: 144 h; procedure, shortened: as §1
CWR22R = test: Antiproliferative activity against human 22Rv1 expressing AR assessed as reduction in cell viability incubated for 6 days by CCK-8 assay; type: functional, cell-based; settings: 22Rv1, 144 h; procedure, shortened: as §1
PC-3 = test: Cytotoxicity against human PC3 assessed as reduction in cell viability incubated for 6 days by CCK-8 assay; type: cell-based; settings: PC-3, 144 h; procedure, shortened: as §1
L02 = test: Cytotoxicity against human L02 assessed as reduction in cell viability incubated for 6 days by CCK-8 assay; type: cell-based; settings: L02, 144 h; procedure, shortened: as §1
[3] = target: T1, Androgen receptor (Homo sapiens) (UniProt P10275); test: Inhibition of AR in human HEK293 cells assessed as decrease in receptor transactivation at 10 uM incubated for 24 hrs by dual luciferase reporter gene assay; type: cell-based
T1 sequence (whole entry): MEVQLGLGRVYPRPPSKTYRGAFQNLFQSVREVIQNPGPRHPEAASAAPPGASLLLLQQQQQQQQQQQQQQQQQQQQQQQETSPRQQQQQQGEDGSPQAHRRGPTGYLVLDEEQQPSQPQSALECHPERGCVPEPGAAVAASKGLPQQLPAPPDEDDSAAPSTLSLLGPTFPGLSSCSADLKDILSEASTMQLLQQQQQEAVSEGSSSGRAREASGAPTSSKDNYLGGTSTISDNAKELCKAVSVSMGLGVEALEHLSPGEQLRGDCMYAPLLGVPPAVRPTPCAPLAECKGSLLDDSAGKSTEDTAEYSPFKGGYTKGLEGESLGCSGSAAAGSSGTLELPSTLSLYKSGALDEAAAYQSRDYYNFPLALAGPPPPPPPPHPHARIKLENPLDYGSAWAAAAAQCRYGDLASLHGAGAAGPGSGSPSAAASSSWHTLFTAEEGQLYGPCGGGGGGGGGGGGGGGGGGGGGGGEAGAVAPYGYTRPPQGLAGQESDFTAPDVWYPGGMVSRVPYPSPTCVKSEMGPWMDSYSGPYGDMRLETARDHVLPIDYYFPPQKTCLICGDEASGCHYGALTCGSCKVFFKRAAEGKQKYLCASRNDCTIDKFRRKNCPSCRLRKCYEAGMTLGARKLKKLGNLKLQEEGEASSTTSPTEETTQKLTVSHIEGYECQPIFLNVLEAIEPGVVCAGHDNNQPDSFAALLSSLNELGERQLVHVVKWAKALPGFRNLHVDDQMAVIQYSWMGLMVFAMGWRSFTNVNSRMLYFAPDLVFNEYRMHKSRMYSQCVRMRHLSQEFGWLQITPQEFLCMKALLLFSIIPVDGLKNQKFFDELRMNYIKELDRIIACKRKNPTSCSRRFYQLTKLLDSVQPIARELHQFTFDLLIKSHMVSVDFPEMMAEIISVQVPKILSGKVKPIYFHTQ
Procedure, shortened: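 HEK 293 cells transiently co-transfected with wt-AR expression vector and an androgen-responsive luciferase reporter construct. Cells given 2 nM testosterone plus 10 µM test compound (final concentrations). Read-out by luciferase, mean ± SD, n = 3.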

LNCaP [4] = test: Inhibition of AR protein expression in human LNCAP cells at 20 uM incubated for 24 hrs by Western blot analysis; type: functional, cell-based
Procedure, shortened: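 LNCaP cells treated with 20 µM compound or DMSO for 24 h. AR-full protein detected by western blot with tubulin as loading control, then quantified by ImageJ grayscale analysis.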

[5] = target: Bromodomain-containing protein 4 (Homo sapiens) (UniProt O60885); test: Inhibition of BRD4 (unknown origin) by alpha-screen assay
VCaP [6] = test: Antiproliferative activity against human VCaP expressing AR assessed as reduction in cell viability at 30 uM incubated for 6 days by CCK-8 assay relative to control; settings: 144 h, read-out: INH
VCaP [7] = test: Antitumor activity against castration-resistant human VCaP cells xenografted in BALB/c mouse assessed as tumor growth inhibition at 30 mg/kg, po administered for 40 days; type: functional; settings: 960 h, read-out: TGI
Procedure, shortened: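 Castration-resistant VCaP xenografts grown in male BALB/c nude mice. Animals dosed once daily for 40 days alongside a vehicle group. Tumor volume tracked over time, with tumor weights taken at end. Reported as tumor growth inhibition, mean ± SEM, N = 8-9 per group.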

[8] = Solubility of compound in PBS incubated for 24 hrs by HPLC analysis; type: physicochemical
Procedure, shortened: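 Solubility determined in PBS at 25 ℃ by the saturation shake-flask method. Quantified against calibration curves.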

[9] = Stability of compound in nutrient medium with fetal bovine serum and antibiotic incubated for 6 days by HPLC analysis; settings: 144 h

C[C@@H](Cn1ccc(-c2ccc(C#N)c(Cl)c2)n1)Nc1ncnc2ccccc12
IC50 (LNCaP [1]): 0.51 µM
IC50 (VCaP [2]): 1.31 µM
IC50 (CWR22R): 4.36 µM
IC50 (PC-3): > 30 µM
IC50 (L02): 13 µM
inhibition [3]: Active
inhibition (LNCaP [4]): Active

CC(O)c1cc(C(=O)N[C@@H](C)Cn2ccc(-c3ccc(C#N)c(Cl)c3)n2)n[nH]1 (stereo not given in full) [DAROLUTAMIDE]
IC50 (LNCaP [1]): 1.65 µM
IC50 (CWR22R): > 30 µM
IC50 (PC-3): > 30 µM
IC50 (L02): > 30 µM
inhibition [5]: inactive

CNC(=O)c1ccc(N2C(=S)N(c3ccc(C#N)c(C(F)(F)F)c3)C(=O)C2(C)C)cc1F [ENZALUTAMIDE]
IC50 (LNCaP [1]): 0.19 µM
IC50 (CWR22R): > 30 µM
IC50 (PC-3): > 30 µM
inhibition at 30 µM (VCaP [6]): 50%
inhibition [5]: inactive
inhibition in vivo at 30 mg/kg (VCaP [7]): 43%

CC(O)c1cc(C(=O)N[C@@H](C)Cn2ccc(-c3ccc(C#N)c(Cl)c3)n2)[nH]n1 (stereo not given in full) [DAROLUTAMIDE]
solubility at 24 h [8]: 223 µM (≈ 89 µg/mL)
Stability [9]: Stable
